Measurements as given in ChEMBL document CHEMBL4513216, “Probing the Open Global Health Chemical Diversity Library for Multistage-Active Starting Points for Next-Generation Antimalarials” (ACS Infect Dis, 2020).

Assay: Toxicity liver stage against HepG2, at 10uM
Type: cell-based
Design: test concentration 10 uM, cell line HepG2-A16-CD81EGFP
Conditions: human, HepG2-A16-CD81EGFP cells; read-out: INHIBITION
How it was run: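 Uninfected HepG2-A16-CD81EGFP cells, 3 × 10^3 per well, 1536-well, plated on prespotted compound at 10 μM final, parasite-free screening media added to match infected plates; puromycin 10 μM positive, DMSO 0.5% negative; run in parallel with 48 h PbLuc assay at 37 °C, 5% CO2; viability by CellTiter-Glo luminescence, normalized to controls.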

SMILES	cytotoxicity at 10 µM
Cn1c(=O)c2c(c3ccccc31)OC(C)(C)CC2	17.8%
CN(C)C(CNC(=O)c1nc(N2CCOCC2)ncc1Cl)c1ccco1 (stereo not given)	7.96%
CCN(CC)CC[C@H]1CN(C(=O)NC2CCCCC2)CC[C@H]1CC(=O)O	7.77%
Cn1nnc(NCc2ccccc2OCc2ccc(Cl)cc2)n1	2.71%
COc1ccc(CN2CCCCCC2c2cccs2)c(O)c1 (stereo not given)	3.6%
O=C1CC2(CCN(C(=O)c3ccccn3)CC2)Oc2c(Cl)cc(Cl)cc21	1.73%
O=C(NCCCn1ccnc1)c1cccnc1OCC(F)(F)F	6.58%
CN(C)C(CNc1c(NCc2ccco2)c(=O)c1=O)c1ccccc1 (stereo not given)	5.16%
CN(C)CC1CSCCCN1C(=O)c1cccc(C(F)(F)F)c1 (stereo not given)	-5.03%
CC(=O)N1Cc2nccn2CC(CNC(=O)c2cnccn2)C1 (stereo not given)	-144%
CC(C)NC(=O)N1CCC2(CC1)COc1ccccc1S(=O)(=O)N(C)C2	7.02%
O=C1CCCN1Cc1ncn2c1CN(C(=O)Cc1ccccc1)CCC2	6.49%
O=C(CSC1CCc2ccccc2NC1=O)NCCc1ccc(O)cc1 (stereo not given)	-4.25%
CC(C)NC(=O)C1CN(C(N)=O)Cc2ccnn2C1 (stereo not given)	-8.68%
CC(C)N1CCN(C(=O)c2[nH]nnc2Nc2ccccc2F)CC1	6.36%
CCc1cc(=O)n(CC(=O)N2CCCC2)c(-c2ccccc2)n1	7.25%
CCn1cc(-c2nn3c(C(F)(F)F)nnc3s2)c(C)n1	13.5%
CC(CNC(=O)c1cc(C2CC2)nc2c1cnn2C)Cn1cccn1 (stereo not given)	3.49%
Cc1ccc(-c2noc(C3CCN3C(=O)c3ccc(=O)[nH]n3)n2)s1 (stereo not given)	7.53%
COc1ccc(CCc2nnc(NC(=O)C3CC34CCC4)s2)cc1OC (stereo not given)	-0.095%
CC(=O)N1CCC(Cc2nccnc2-c2ccnn2C)CC1	-7.3%
O=C(O)c1ccc(=O)n(CC(c2ccc(Cl)cc2)N2CCOCC2)c1 (stereo not given)	2.91%

SMILES	cytotoxicity at 10 µM
CCNC(=O)Nc1ncc(-c2cccnc2)s1	14.6%
Cc1ncc(CNC(=O)CCc2c(C)noc2C)c(C2CCCN2C)n1 (stereo not given)	-8.86%
CC(C)OCCS(=O)(=O)N1CCN(Cc2cccn2C)CC1	-17.3%
O=C(NCc1ccnc(OCC(F)(F)F)c1)NCC1COCCO1 (stereo not given)	1.81%
CC(C(=O)N1CCCC1)S(=O)(=O)Cc1noc(C(C)(C)C)n1 (stereo not given)	-1.1%
Cc1nccc(CNC(=O)NC(c2ncc(C)s2)C2CC2)n1 (stereo not given)	-0.898%
O=C(NCC1CCS(=O)(=O)C1)N(Cc1ccccn1)C1CC1 (stereo not given)	-129%
CC(=O)N1CCC(NC(=O)Cc2nc3nc(C)cc(C)n3n2)CC1	8.52%
O=C(Nc1ccccn1)c1ccc(F)c(S(=O)(=O)NC2CC2)c1	4.37%
NC(=O)NC(=O)C(c1ccccc1)N1CCN(Cc2ccsc2)CC1 (stereo not given)	1.94%
O=C1CCCN1Cc1ccc(C(=O)N2CCCC2c2cccs2)cc1 (stereo not given)	3.78%
CN(C)C1Cc2ccccc2N(S(=O)(=O)c2cccc(C#N)c2)C1 (stereo not given)	9.89%
CCNC(=O)Cc1ccc(NC(=O)NC(CC)c2ccncc2)cc1 (stereo not given)	-3%
O=C(c1cc(Cl)c2c(c1)OCO2)N1CCN(c2cnccn2)CC1	6.76%
Cc1ccccc1C(=O)NCC(O)c1ccc(F)c(F)c1 (stereo not given)	-10.1%
Cc1ccccc1-c1cc(NC(=O)NC2CC2)n(CCO)n1	8.09%
CCN(CC)c1ccc(NS(=O)(=O)c2cnn(CC)c2)cn1	3.07%
c1ccc2c(N3CCOC(Cn4cccn4)C3)ncnc2c1 (stereo not given)	-1.04%
Cc1cc(F)ccc1-n1cc(O)c(C(=O)NCC2(O)CCC2)n1	0.477%
O=C(c1ccncc1)N1CCN(C(=O)c2coc3ccccc23)CC1	4.27%
CC1(C(=O)NCCN2CCCCC2)CCCN1C(=O)c1ccccc1 (stereo not given)	-6.44%
CC(NC(=O)Nc1nnc(-c2ccccn2)s1)C(=O)OC(C)(C)C (stereo not given)	-6.87%

SMILES	cytotoxicity at 10 µM
CN(C)CC(NC(=O)c1ccn(C)c(=O)c1)c1ccccc1 (stereo not given)	-5.85%
CSc1ccc(NC(=O)COCc2ccccc2)nc1	7.01%
CN(Cc1ccncc1)C(CO)c1cccc(Br)c1 (stereo not given)	15.4%
CN(C)C(=O)CN1CCN(c2cc(N3CCCC3CO)ncn2)CC1 (stereo not given)	-1.49%
CS(=O)(=O)NCCc1cccc2cccnc12	18.3%
CS(=O)(=O)N1CCN(C(=O)c2[nH]c3ccc(Cl)cc3c2Cl)CC1	24.6%
O=C(NCCc1nncn1C1CC1)c1cnn(Cc2ccccc2)c1	-2.36%
CC(C)c1ocnc1C(=O)N1CCC(=O)Nc2cccnc21	1.15%
Cc1cc(C)c(CNC(=O)NCc2nnc3n2CCCCC3)c(=O)[nH]1	-1.34%
Cc1noc(CNc2ccccc2N2CCCCC2)n1	-25.4%
COC(=O)c1cccc(S(=O)(=O)NC(=O)c2ccccc2F)c1	5.79%
CCCn1c(O)nnc1SCC1OCCc2ccccc21 (stereo not given)	4.32%
CC(C)CC(C(=O)N1CCCSCC1)N1CCCCC1=O (stereo not given)	-11%
NC(=O)C1CCN(Cc2cccc(NC(=O)c3ccsc3)c2)CC1	18.7%
Cn1cnc(-c2nc(C(=O)NCC3CCCO3)c3ccccn23)c1 (stereo not given)	-109%
Cc1cccc(C(=O)N2CC[C@@H]3CN(c4ncccn4)CCO[C@@H]3C2)c1	-71.6%
CCN1C(=O)[C@]2(CC[C@@H]3CN(S(=O)(=O)CC(C)C)C[C@@H]32)N=C1C	-78.2%
Cn1cc(C[C@H]2[C@@H](O)CCN2C(=O)c2ccc[nH]2)cn1	-71.2%
CCc1ccc(CN(C)c2ccc(-c3nc(COC)no3)cn2)nc1	-2.68%
Cc1n[nH]c(SCC(=O)N[C@@H](C)C(N)=O)n1	8.07%
O=C(CC1COCCN1)N1CCC(N2CCc3ccccc3C2)CC1 (stereo not given)	-176%
CN(C)c1nc2c(c(=O)[nH]1)CCN(C(=O)c1ccc(=O)[nH]c1)C2	10.2%

SMILES	cytotoxicity at 10 µM
Cc1ccc(-c2cnnc(NCC3(N4CCOCC4)CCCC3)n2)o1	-6.79%
Cc1nnc(CN(CCc2ccccc2)C2CCN(C)CC2)s1	0.219%
CCn1nc(C)c(C(=O)N2C[C@@H](CN(C)C)[C@@H](CO)C2)c1C	0.44%
C=C(C)COc1cccc(CN(CC)Cc2noc(C)n2)c1	-12%
COc1cccc2c1OCC(CNC(=O)Cn1ccnc1C)C2 (stereo not given)	-150%
O=C(Cc1ccc(F)cc1Cl)N[C@@H]1CCNC[C@H]1O	-0.918%
CCCn1c(C)c(CC(=O)NC(C)(C)CO)c2c1CC(C)(C)CC2=O	-8.97%
CCc1nc(C)c(CN2CCN(c3ncnc4c(C)csc34)CC2)[nH]1	17.6%
Cc1cccc(C(C(=O)N2CC(c3ccccn3)C2)N(C)C)c1 (stereo not given)	-13.1%
Cc1ccc(CN2CCC(Cc3nnc(CO)n3C)CC2)cc1C	5.19%
COc1ccc(F)c(CN2CCCC(O)(CNC3CCCCC3)C2=O)c1 (stereo not given)	8.28%
Cc1[nH]c(=O)[nH]c(=O)c1CN1CCCC(CCc2ccc(F)c(F)c2)C1 (stereo not given)	1.4%
CN(CCCc1nccn1C)C(=O)C1CCN(C(=O)C2CCC2)CC1	-7.12%
Cc1cncc(C(=O)N2CCCC(O)(CN3CCCC3)C2)c1 (stereo not given)	10.1%
COc1cc2cc(C(=O)NC(C)C(=O)O)n(C)c2c(OC)c1OC (stereo not given)	-162%
Cc1nc2c(c(=O)n1C)CCN(C(=O)CCc1ccccn1)CC2	14%
CC(C)n1cnnc1CN(C)C(=O)C1CCCN(CC(N)=O)C1 (stereo not given)	1.05%
CC(C)NC(=O)[C@@H]1C[C@H](N)CN1C(=O)c1cc2c([nH]c1=O)CCCC2	10.5%
COc1ccc2c(c1)OCC(CNC(=O)c1ccncc1)C2 (stereo not given)	-8.63%
CS(=O)(=O)N1CCCC(C(=O)Nc2cnn(COCC(F)(F)F)c2)C1 (stereo not given)	-11.5%
CNc1cc(C2CCCN2C(=O)c2ccc3oc(=O)n(C)c3c2)ccn1 (stereo not given)	1.68%
Cc1cncc(C2CCCN(C(=O)c3cccn3C)C2)n1 (stereo not given)	2.14%

SMILES	cytotoxicity at 10 µM
CC(NC(=O)NCc1cccc(F)c1)(C(=O)O)c1ccco1 (stereo not given)	-3.33%
COc1c(CNCc2ccc3c(c2)OCO3)c(C(C)C)nn1C	0.745%
CC(C)c1nn(C)c(N2CCOCC2)c1CNC(C)c1ccco1 (stereo not given)	-5.93%
Cc1cc(C(=O)N2CCCC2c2noc(C(C)C)n2)c(C)o1 (stereo not given)	-3.54%
CC(C)c1ccc(OCCC(=O)N2CCCC(C(N)=O)C2)cc1 (stereo not given)	-11.7%
Cc1cc(C)n(CC2CCCCN2C(=O)CCc2ccncc2)n1 (stereo not given)	2.1%
Cc1ccc(NC2CCN(C(=O)COc3cccc(F)c3)CC2)nn1	3.11%
COCCOc1ccccc1C(=O)NCCN(C)C(C)C	0.449%
O=C(CCc1ccc(Cl)s1)N1CCCC(n2cncn2)C1 (stereo not given)	-7.7%
Cc1cnc(CN2CCCC2c2noc(C)n2)cn1 (stereo not given)	3.78%
CCC(CC)NC(=O)Cn1nc(C)nc1-c1ccccc1	-7.22%
Cc1cc(C(=O)N2CCCC(n3cncn3)C2)c(C)n1C1CC1 (stereo not given)	-3.32%
CCn1c(C)nnc1CN(C)C1CCN(CCc2ccncc2)C1 (stereo not given)	3.97%
COCCNC(=O)[C@@H]1C[C@@H]2CCN(c3ncccn3)C[C@H]2O1	-2.48%
COCCNC(=O)C(C)N1CCN(C)CC1 (stereo not given)	-1.21%
CC(C)CCN1CCC2(CCCN(c3nncs3)C2)C1 (stereo not given)	-139%
O=C(c1ccno1)N1CC[C@@H]2O[C@H](COCCN3CCCC3)CC[C@@H]21	-79.1%
O=C(N1CCCC1)N1CC[C@H]2OCC[C@@]2(COc2ncccc2F)C1	-151%
Cc1nc(N2CCCC2)nc2c1CCN(Cc1ccsc1)CC2	-106%
CN(C)[C@@H]1CCN(C(=O)CC2CC2)[C@H]1Cc1cnn(C)c1	-67.3%
CC(=O)N1C[C@H]2CC[C@@H](C1)N(Cc1ccc(Cn3cccn3)cc1)C2	0.0531%
CC(=Cc1ccccc1)CNCc1cccc(C(N)=O)c1	6.03%
